Assay results: ChEMBL document CHEMBL4513216, “Probing the Open Global Health Chemical Diversity Library for Multistage-Active Starting Points for Next-Generation Antimalarials” (ACS Infect Dis, 2020)

Test: Toxicity liver stage against HepG2, at 10uM
Assay type: cell-based
Parameters: test concentration 10 uM, cell line HepG2-A16-CD81EGFP
Settings: human, HepG2-A16-CD81EGFP cells; read-out: INHIBITION
Outline: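 Uninfected HepG2-A16-CD81EGFP cells, 3 × 10^3 per well, 1536-well, plated on prespotted compound at 10 μM final, parasite-free screening media added to match infected plates; puromycin 10 μM positive, DMSO 0.5% negative; run in parallel with 48 h PbLuc assay at 37 °C, 5% CO2; viability by CellTiter-Glo luminescence, normalized to controls.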

SMILES	cytotoxicity at 10 µM [%]
CC(=O)N1CCN(C(=O)C[C@@H]2C[C@@H](C(C)C)[C@H](CC#N)C=C2C)CC1	-1.01
O=C(NC[C@H]1O[C@H](Cc2cc(-c3ccccn3)on2)CC[C@@H]1O)C1CC1	-2.69
O=S(=O)(NCC1(c2cccs2)CCCC1)c1cccnc1	-2.56
COc1ccc(CN2C[C@@H]3CN(C(=O)[C@H]4CCCO4)C[C@@H]3C2=O)cc1	-0.0368
O=C(c1cccnc1)N1CCc2onc(CN3CCCC3)c2C1	4.86
CN(C)C(=O)N1CC2(CCN(S(C)(=O)=O)CC2)c2ccccc21	-121
COCC1CN(C(=O)c2ccnnc2)Cc2ncnn2C1 (stereo unspecified)	-4.24
COc1ncccc1C(=O)N1CC[C@H]2C[C@@H](c3ccncn3)O[C@@H]2C1	-2.24
Cc1nc(N2CCCC2)nc2c1CCN(C(=O)C1CCCCC1)CC2	3.16
CC(C)NC(=O)Nc1ncc(-c2cccnc2)s1	7.05
O=C(NCC1(O)COCCN(Cc2ccc(O)cc2)C1)c1cnccn1 (stereo unspecified)	-12.8
CCC(Nc1ncccn1)c1ccc(OC)cc1 (stereo unspecified)	-12.6
COc1ccc(C2(c3nc(-c4cccnc4)no3)CCOCC2)cc1	13.9
Cc1c(C[S+](C)[O-])cccc1NC(=O)c1cc(Cl)ccn1 (stereo unspecified)	9.41
COc1ncccc1NC(=O)c1[nH]nc(C(C)C)c1Br	17.1
Cn1ccnc1C(O)(CCNCc1ccc(Cl)o1)C(F)(F)F (stereo unspecified)	4.91
CC(C)(C)c1noc(CCC(=O)N(CC2CCOC2)C2CC2)n1 (stereo unspecified)	2.66
CC(C)c1nnc2n1CCN(Cc1ccc3c(c1)OCCO3)C2	-0.234
COc1nc(N2CCC(CC(N)=O)CC2)ncc1Br	2.99
CCOC(=O)C1(O)CCN(C(=O)Nc2cccc(CC)c2)CC1	-140
CC(=O)Nc1ccc(CNC(C)c2c(C)nn(C)c2C)cc1 (stereo unspecified)	13

SMILES	cytotoxicity at 10 µM [%]
COC(=O)C(C)(C)NC(=O)c1cc2sc(N(C)C)nc2s1	-20.5
CC(=O)N1CCN(c2nc3c(cnn3C(C)(C)C)c(=O)[nH]2)CC1	-17.9
COc1ccc(CNC(Cn2cncn2)c2ccccc2)cc1O (stereo unspecified)	-6.74
COC(=O)CNc1cc(C(=O)NCC(F)(F)F)cc(F)c1C	6.05
Cc1ncsc1CNc1ccn(Cc2ccccc2)n1	9.58
CC(C)(C)n1cc(NC(=O)C2CN(Cc3ccccc3)CCO2)cn1 (stereo unspecified)	0.935
CC(C)c1noc(CNC2CCCN(Cc3noc(C4CC4)n3)C2)n1 (stereo unspecified)	-3.19
CCc1nnc2n1CCN(Cc1csc(-c3ccccc3F)n1)C2	-4.49
Cn1cc(-c2csc(N3CCSCC3)n2)cn1	-1.31
N#Cc1ccccc1C(=O)Nc1cccc(CN2CCC(CO)CC2)c1	-140
CN(C)C(CNC(=O)c1cccc(C(N)=O)c1)c1ccccc1Cl (stereo unspecified)	-4.83
OCC1CCCN1c1cc(NCc2ccccn2)ncn1 (stereo unspecified)	-8.01
Cc1cnn(CC2CCCN2C(=O)Cn2nc(C)c(Cl)c2C)c1 (stereo unspecified)	-11.3
CN(CC(F)(F)F)C(=O)c1ccc(F)c(NS(C)(=O)=O)c1	-2.05
Cc1ccc(C(C)(O)CNC(=O)c2sccc2OC(F)F)o1 (stereo unspecified)	-1.34
CC1CN(c2ccc(CNC(=O)NCCO)cn2)CCO1 (stereo unspecified)	6.15
O=C(CN1CCc2sccc2C1)Nc1nccs1	5.31
O=C(CCn1ccccc1=O)Nc1ccc(I)cc1	7.27
O=C1CN(CCCNC(=O)Nc2cccc(Cl)c2F)CCN1	15.2
COc1cccc(-c2n[nH]c3c2CN(C(=O)c2oc(C)cc2C)CC3)c1	-3.17
COc1ccc(N2CCN(Cc3nc(CSC)no3)CC2=O)cc1	1.44

SMILES	cytotoxicity at 10 µM [%]
CCCc1cc(NCCN2CCNC2=O)n2nccc2n1	-6.42
CC(C)CC(NC(=O)c1cc(C2CC2)n[nH]1)c1ncnn1C (stereo unspecified)	4.93
Cn1ccnc1-c1nc2cc(S(=O)(=O)N3CCCC3)ccc2n1C	5.05
Cn1cc(Cl)c(C(=O)N2CCC(N3CCc4ccccc4C3)CC2)n1	-2.27
CCc1noc(CN(CC)Cc2cc3cc(C)ccc3[nH]c2=O)n1	2.7
CN(Cc1ccccc1)S(=O)(=O)N1C[C@H](C2CC2)[C@@H](N)C1	-159
Cc1ccc(OC2(C(=O)O)CCN(C/C=C/c3ccco3)CC2)cc1	-14.4
Cn1cnnc1CN1CCC2(CCC(=O)N(Cc3ccccn3)C2)CC1	7.82
COCCCN1CCC(c2nc3c([nH]2)CC(C)(C)CNC3=O)C1 (stereo unspecified)	0.0531
CN(CC(=O)N1CC(Oc2ccccc2Cl)C1)Cc1ccncc1	-2.67
O=C(Nc1nncs1)N1CCCN(C2CCCCC2)CC1	1.48
O=C(NCc1cc2n(n1)CCCNC2)C1(c2ccc(Cl)cc2)CCC1	-9.72
CCCc1nc(C)cc(N2CCC3(CCC(=O)N(CC(N)=O)C3)CC2)n1	-8.38
CCN1CCN(CC(=O)N2CCOC(Cc3ccc(OC)cc3)C2)CC1 (stereo unspecified)	-2.77
COc1ccccc1OCCNC(=O)CN1CCc2cncnc2C1	-15.6
CN(CCCc1cc(-c2ccccc2)no1)S(C)(=O)=O	-14.4
Cc1nc(C)n(CC2CCCN(Cc3cccc(C(N)=O)c3)C2)n1 (stereo unspecified)	-29
CC(C)c1nc(C2CCCN(C(=O)CCc3cscn3)C2)no1 (stereo unspecified)	-17.2
c1ccc(-c2nnc(CNC3CCCN(c4cccnn4)C3)o2)cc1 (stereo unspecified)	-9.45
Cc1noc(C)c1CN1CCC(c2ccnn2CCO)CC1	-9.73
Cc1nnc2n1CCN(CCCS(=O)(=O)c1ccccc1)C2	-11.2

SMILES	cytotoxicity at 10 µM [%]
Cc1ccc(N(C)S(=O)(=O)c2cc(C(=O)O)cs2)c(C)c1	1.82
CN(CCNC(=O)NCc1ccsc1)C1CCCC1	-12.4
CC(C)Cc1cc(C(=O)NCCn2nc3ccccn3c2=O)[nH]n1	-16.3
O=C(N1CCCC1)N1CCc2c(CNc3ncccn3)cncc2C1	3.97
COc1ccc(C(C)NCc2c[nH]nc2C)cc1OC (stereo unspecified)	-3.75
c1snnc1CN1C[C@H]2CCC[C@@H](CN3CCOCC3)[C@H]2C1	-116
CN(C)[C@@H]1CCN(c2ncc(F)cn2)[C@H]1Cc1ccncc1	-1.96
Cn1cccc1CN1CCC2(CCCN(C(=O)c3cccnc3)C2)CC1	-147
O=C(Nc1ccccc1)C1CN(CC2CCOCC2)CC12CCOCC2 (stereo unspecified)	1.65
COCC1CN(Cc2sccc2C)Cc2nnn(CC3CC3)c21 (stereo unspecified)	4.35
CC(C)N1CCC2(C=C(C(=O)N(C)C)c3ccccc32)CC1	1.24
CC(=O)N1C(CN2CCCC2)C[C@@H]2CN(C(=O)c3ccoc3)CC[C@@H]21 (stereo partly specified)	-0.655
COC1CC2(CCN(Cc3nccn3C)CC2)C1	-133
CC(=O)N1CCS(=O)(=O)[C@@H]2CCN(CC(C)C)CC[C@@H]21	-142
Cn1nc(Cn2cccn2)c2c1CN(Cc1ccsc1)C2	-148
CN(C)CC1CN(C(=O)CCc2ccccc2)Cc2nccn2C1 (stereo unspecified)	-121
CC(C)CNC(=O)[C@H]1C[C@H]2CN(C(=O)NCC3CCCCC3)C[C@@H]1O2	-4.81
CN1C(=O)[C@@H]2CC[C@H]1CN(C(=O)Nc1cccc3ccccc13)C2	-2.69
